This note sets out measurements from ChEMBL document CHEMBL5154918, “Synthesis and Biological Characterization of a Series of 2-Sulfonamidebenzamides as Allosteric Modulators of MrgX1” (ACS Med Chem Lett, 2022).

Data set [1] concerns the target T1, Mas-related G-protein coupled receptor member X1 (Homo sapiens, UniProt Q96LB2). Kind of data set: Positive allosteric modulator activity at human MRGPRX1 expressed in HEK293 cells assessed as maximal efficacy at 5 uM in presence of BAM8-22 by Fluo4-dye based FLIPR assay relative to control. The note with it: filed as positive allosteric modulator. The format is cell-based.

A short description of data set [2]: Ratio of drug concentration in brain to plasma in Sprague-Dawley rat at 0.25 mg/kg measured after 15 mins. The format is ADME, organism-based. Particulars: brain and plasma. In outline: (§1)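 Brain sampled on Day 2 at 0.25 h, with matching plasma, after a 0.25 mg/kg IV cassette dose (5-in-1) in male Sprague–Dawley rats. Vehicle was DMSO:PEG400:EtOH:Saline (5:48:10:37). Kp is total brain/plasma concentration ratio.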

Data set [3] can be described thus: Plasma protein binding in mouse assessed as unbound fraction. The format is ADME, cell-free. The note with it: read-out: PPB. The method in brief:
(§2)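 Equilibrium dialysis in human and mouse plasma; results expressed as […] fraction unbound.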

The nature of data set [4]: Drug concentration in Sprague-Dawley rat plasma at 0.25 mg/kg measured up to 48.25 hrs. The format is ADME, organism-based. The method in brief: as §1
Data set [5] in a line: Microsomal stability in human liver microsomes assessed as intrinsic clearance. Particulars: read-out: CLH. The format is ADME, Microsome. In outline:
(§3)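 Intrinsic clearance measured in human and mouse liver microsomes. Hepatic clearance predicted from it with the well-stirred organ CL model, binding terms excluded.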

The target in data set [6] is T1, Mas-related G-protein coupled receptor member X1. Kind of data set: Positive allosteric modulator activity at human MRGPRX1 expressed in HEK293 cells in presence of BAM8-22 by Fluo4-dye based FLIPR assay. The format is cell-based. The method in brief: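 HEK293 cells expressing MrgX1. Compounds tested in the presence of 10 nM BAM8-22. Emax normalized to control compound ML382; mean ± SEM of n = 2 experiments.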

The nature of data set [7]: AUC in Sprague-Dawley rat at 0.25 mg/kg, iv bolus injection administered as cassette dose. The note with it: in vivo. The format is ADME, organism-based. Further details: dose 0.25 mg/kg, route iv. In outline: (§4)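 Male Sprague–Dawley rats, 5-in-1 cassette, 0.25 mg/kg IV of each test article in DMSO:PEG400:EtOH:Saline (5:48:10:37). Plasma sampled at 0.0833, 0.25, 0.5, 1, 3, 4, 8 and 24 h, plus Day 2 at 0.25 h post dose.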

Data set [8] can be described thus: Half life in Sprague-Dawley rat at 0.25 mg/kg, iv bolus injection administered as cassette dose. The format is ADME, organism-based. Particulars: in vivo. The method in brief:
as §4

Another data set has as its target Histamine H1 receptor (Homo sapiens, UniProt P35367). Kind of data set: Binding affinity to H1 receptor (unknown origin).
Data set [9] in a line: Drug concentration in Sprague-Dawley rat brain at 0.25 mg/kg measured up to 48.25 hrs. The format is ADME, organism-based. Particulars: read-out: Ct. In outline: as §1
Data set [10] can be described thus: Volume of distribution at steady state in Sprague-Dawley rat at 0.25 mg/kg, iv bolus injection administered as cassette dose. Particulars: in vivo, read-out: Vdss. The format is ADME, organism-based. The method in brief:
as §4

Data set [11] in a line: Clearance in Sprague-Dawley rat at 0.25 mg/kg, iv bolus injection administered as cassette dose. The format is ADME, organism-based. The note with it: in vivo. The method in brief:
as §4

Data set [12] in a line: Plasma protein binding in human assessed as unbound fraction. The format is ADME, cell-free. Particulars: read-out: PPB. In outline:
as §2

Data set [13] in a line: Microsomal stability in mouse liver microsomes assessed as intrinsic clearance. The format is ADME, Microsome. Particulars: read-out: CLH. The method in brief: as §3
Another data set deals with Translocator protein (Homo sapiens, UniProt P30536). Kind of data set: Binding affinity to peripheral benzodiazepine receptor (unknown origin).
Data set [14] in a line: AUC in mouse at 2 mg/kg, ip administered as discrete dose. The arrangement: dose 2 mg/kg, route ip. The format is ADME, organism-based. The note with it: in vivo. The method in brief: (§5)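 Discrete (single-compound) mouse PK, dosed IP at 2 mg/kg in 10% DMSO/10% cremophor EL/30% PEG400/50% water. Plasma and brain concentrations measured; brain:plasma ratio reported.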
Data set [15] in a line: Tmax in mouse at 2 mg/kg, ip administered as discrete dose. The note with it: in vivo. The format is ADME, organism-based. The method in brief: as §5
Data set [16] is described as follows: Cmax in mouse at 2 mg/kg, ip administered as discrete dose. The format is ADME, organism-based. The arrangement: dose 2 mg/kg, route ip. The note with it: in vivo. In outline:
as §5

A short description of data set [17]: Half life in mouse at 2 mg/kg, ip administered as discrete dose. The note with it: in vivo. The format is ADME, organism-based. In outline:
as §5

Data set [18] can be described thus: Ratio of drug concentration in brain to plasma in mouse at 2 mg/kg, ip administered as discrete dose. The format is ADME, organism-based. The note with it: brain and plasma, read-out: BPR. In outline:
as §5

The target in another data set is D(1B) dopamine receptor (Homo sapiens, UniProt P21918). Kind of data set: Binding affinity to D5 receptor (unknown origin).
D(1B) dopamine receptor, sequence (P21918 whole entry): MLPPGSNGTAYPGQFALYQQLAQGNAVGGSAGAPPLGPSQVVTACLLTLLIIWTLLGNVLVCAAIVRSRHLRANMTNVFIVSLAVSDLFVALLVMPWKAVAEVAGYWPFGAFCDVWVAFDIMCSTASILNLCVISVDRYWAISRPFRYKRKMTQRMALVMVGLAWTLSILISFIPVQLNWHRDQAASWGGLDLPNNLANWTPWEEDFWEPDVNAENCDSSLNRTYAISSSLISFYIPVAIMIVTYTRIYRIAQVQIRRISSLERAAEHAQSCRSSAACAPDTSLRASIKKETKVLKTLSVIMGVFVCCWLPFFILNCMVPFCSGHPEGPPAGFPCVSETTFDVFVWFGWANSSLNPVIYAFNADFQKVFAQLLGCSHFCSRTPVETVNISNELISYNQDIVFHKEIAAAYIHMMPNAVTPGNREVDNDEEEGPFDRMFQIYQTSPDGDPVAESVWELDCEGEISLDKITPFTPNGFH

T1 sequence (Q96LB2 whole entry): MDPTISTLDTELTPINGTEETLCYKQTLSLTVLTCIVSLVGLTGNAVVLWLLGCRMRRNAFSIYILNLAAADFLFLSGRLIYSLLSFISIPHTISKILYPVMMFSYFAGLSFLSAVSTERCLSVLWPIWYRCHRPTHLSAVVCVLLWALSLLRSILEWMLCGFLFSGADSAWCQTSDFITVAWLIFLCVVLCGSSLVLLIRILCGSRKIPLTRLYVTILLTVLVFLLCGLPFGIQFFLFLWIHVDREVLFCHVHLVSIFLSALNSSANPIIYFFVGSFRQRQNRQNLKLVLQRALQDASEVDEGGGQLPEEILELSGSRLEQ
Translocator protein, sequence (P30536 whole entry): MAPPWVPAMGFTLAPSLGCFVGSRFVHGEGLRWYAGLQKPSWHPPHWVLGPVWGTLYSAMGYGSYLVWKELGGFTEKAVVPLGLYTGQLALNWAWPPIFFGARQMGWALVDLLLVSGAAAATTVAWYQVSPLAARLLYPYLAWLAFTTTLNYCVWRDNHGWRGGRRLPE
Histamine H1 receptor, sequence (P35367 whole entry): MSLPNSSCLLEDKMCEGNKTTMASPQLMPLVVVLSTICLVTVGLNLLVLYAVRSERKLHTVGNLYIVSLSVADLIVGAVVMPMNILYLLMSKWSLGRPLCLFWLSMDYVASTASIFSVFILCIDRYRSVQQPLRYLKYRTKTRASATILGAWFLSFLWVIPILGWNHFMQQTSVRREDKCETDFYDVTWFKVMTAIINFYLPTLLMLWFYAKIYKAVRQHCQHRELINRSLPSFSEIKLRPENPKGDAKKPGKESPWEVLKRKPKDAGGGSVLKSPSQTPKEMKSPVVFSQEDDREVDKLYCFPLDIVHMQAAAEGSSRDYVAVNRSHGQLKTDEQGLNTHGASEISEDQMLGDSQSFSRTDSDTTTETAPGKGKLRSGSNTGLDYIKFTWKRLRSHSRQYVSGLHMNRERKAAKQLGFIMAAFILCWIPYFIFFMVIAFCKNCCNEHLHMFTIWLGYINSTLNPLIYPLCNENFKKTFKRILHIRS

On to `CCOc1ccc(F)cc1NC(=O)c1cc(C)ccc1NS(=O)(=O)C1CC1`, for which the Emax in data set [1] came to 106%. Besides, in [2], the Kp at 0.25 h was determined as 0.57. Moreover, the fraction unbound in data set [3] is 0.012; in data set [12], 0.003. Besides, the concentration at 48.25 h in data set [4] turned out to be 61.5 ng/mL; in [9], 35.1 ng/g. Also, the figures for the CLint scaled in [5] and in data set [13] were 114 mL/min/kg and 1100 mL/min/kg, respectively. For the same compound, in data set [6], the concentration for a half-maximal effect (EC50) was found to be 69 nM. Besides, in data set [7], the AUC amounted to 66.2 ng·h/mL. The compound also gave a half-life in data set [8] of 25.2 min. The compound also registered a Ki on Histamine H1 receptor of 1090 nM. Further, the Vd in data set [10] is 1.2 L/kg. For the same compound, the clearance in data set [11] came out at 63.1 mL/min/kg.

The compound `CCOc1ccc(F)cc1NC(=O)c1cc(F)ccc1NS(=O)(=O)C1CC1` registered a Ki at Translocator protein of 71 nM. The Emax in [1] came to 127%. In addition, the Kp at 0.25 h in data set [2] came to 0.19. In addition, the AUC was found to be 426 ng·h/mL in [14] and 304 ng·h/mL in [7]. The fraction unbound in data set [3] is 0.011; in data set [12] it was 0.002. The Tmax in [15] is 10.2 min. The concentration at 48.25 h in data set [4] came to 297 ng/mL; in [9], 55.9 ng/g. In data set [16], this compound yielded a Cmax of 1280 ng/mL. For the same compound, the CLint scaled in data set [5] turned out to be 59.4 mL/min/kg; in [13], 980 mL/min/kg. In data set [6], the EC50 was 13 nM. Further, the half-life in [8] is 24.6 min; in data set [17], 7.2 min. Besides, the Vd in data set [10] was 0.34 L/kg. The clearance in data set [11] came out at 14.1 mL/min/kg. The Kp in [18] worked out at 0.2.

In the case of `CCOc1ccc(F)cc1NC(=O)c1ccccc1NS(=O)(=O)C1CC1`, the inhibition constant Ki was greater than 4 µM at D(1B) dopamine receptor, 271 nM on Translocator protein and greater than 4000 nM at Histamine H1 receptor. For the same compound, the maximal response (Emax) in data set [1] amounted to 82.2%. The Kp at 0.25 h in data set [2] was 0.29. Further, the values for the area under the curve (AUC) in data set [14] and in [7] were 69 ng·h/mL and 119 ng·h/mL, respectively. Besides, the fraction unbound amounted to 0.022 in data set [3] and 0.004 in data set [12]. In addition, the Tmax in data set [15] is 10.2 min. The concentration at 48.25 h turned out to be 79.6 ng/mL in [4] and 23.6 ng/g in data set [9]. In [16], this compound displayed a Cmax of 259 ng/mL. In addition, the CLint scaled in [5] came out at 79.1 mL/min/kg; in [13], 1660 mL/min/kg. Moreover, the EC50 in data set [6] is 14 nM. In addition, the half-life in [8] was 28.8 min; in data set [17] it was 10.8 min. Also, the Vd in data set [10] is 0.52 L/kg. Further, the clearance in data set [11] was determined as 36.7 mL/min/kg. Further, the Kp in data set [18] was 0.32.
